Rows were chosen to be rich in hits. Some 2.5% of all compounds tested hit in one or more screens of this group.
FLuc stim CS = firefly luciferase counter-screen for stimulation assays; activation factor at 10 µM; 200,000 tested, under 10 active; ATPlite luciferase biochemical, luminescence, 10 min; 0 = ATP-free wells, 1 = DMSO control; AID 1027; P08659;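 active means luciferase activation factor, scaled between plate controls, of at least 2 with compound at 10 µM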
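System: luciferase plus luciferin reagent, cell-free; medium: PBS as buffer for the ATP substrate; dosing: test compounds dosed from 2 mM stocks in 100% DMSO; timing: 10 min post-reagent at room temperature; measured by: luminescence measurement of luciferase light output; evaluation: luciferase activation, seen as luminescence increase over controls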
FLuc inh counter = inhibits firefly luciferase, flagging false hits in luciferase inhibition screens | P08659 | inhibition, % at 10 µM | ATPLite firefly luciferase biochemical luminescence, 10 min | AID 1006 | 200,000 tested, 1.5% active;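 active means inhibition above about 50% when tested at 10 µM, limit read from the data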
PMI activator = phosphomannose isomerase (human) activation | P34949 | 190,000 tested, 0.005% active | activation factor at 20 µM | AID 1214 | purified human PMI, coupled resazurin fluorescence, 20 min; active compounds read high; 1 = vehicle control, 0 substrate-free wells;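 active means activation factor of 2 or more at 20 µM, relative to plate controls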
Target sequence (P34949 whole entry, looked up): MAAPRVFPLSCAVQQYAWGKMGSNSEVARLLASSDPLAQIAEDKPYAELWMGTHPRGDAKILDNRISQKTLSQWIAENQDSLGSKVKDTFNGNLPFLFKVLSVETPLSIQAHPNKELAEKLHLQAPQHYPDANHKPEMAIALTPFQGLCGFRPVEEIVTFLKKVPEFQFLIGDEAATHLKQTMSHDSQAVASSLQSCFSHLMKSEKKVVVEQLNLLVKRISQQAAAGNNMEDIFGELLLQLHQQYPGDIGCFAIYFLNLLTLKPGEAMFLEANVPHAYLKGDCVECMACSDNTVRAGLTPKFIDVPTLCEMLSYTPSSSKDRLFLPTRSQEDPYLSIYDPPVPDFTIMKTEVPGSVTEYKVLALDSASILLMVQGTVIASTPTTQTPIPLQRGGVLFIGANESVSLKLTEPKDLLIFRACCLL
PMI act hi M6P = activators of human phosphomannose isomerase at near-saturating mannose 6-phosphate; coupled PMI enzyme assay, resazurin fluorescence, 20 min; active compounds read high; 1 = untreated enzyme, 0 = substrate-free blank; activation factor at 20 µM; 190,000 tested, 0.34% active;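 active means activation factor of 2 or more at 20 µM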
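assay system = human phosphomannose isomerase with PGI, G6PDH, diaphorase coupling enzymes | quantity = 15 ng/mL PMI | incubation = enzyme reaction with compound 20 min at room temperature | medium = HEPES pH 7.4 buffer with MgCl2 and Tween-20 | compound dosing = one concentration, 20 µM, in 1% DMSO | measured by = Diaphorase-driven resazurin-to-resorufin fluorescence, excitation 544, emission 590 nm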
Diaphorase inh = diaphorase inhibition or chemical oxidation counter-screen; diaphorase resazurin-to-resorufin fluorescence, NADH, 16 min; bacterial (C. kluyveri) enzyme, not human; inhibition, % at 20 µM; 190,000 tested, 0.69% active;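 active means primary screen inhibition at 20 µM above a set limit, cut at about 50% in these data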
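Detection: fluorescence of resorufin formed from resazurin, Ex 544/Em 590 nm; test system: Clostridium kluyveri diaphorase enzyme; amount: 0.14 U/mL diaphorase, enzyme working solution; times: 16-min room-temperature incubation before reading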
Diaph act CS = activates diaphorase or chemically reduces, flagging diaphorase assay artifacts. 190,000 tested, 0.005% active. AID 1229. activation factor at 20 µM. Diaphorase/resazurin coupled assay, resorufin fluorescence, 16 min; active compounds read high; 1 = vehicle wells, 0 = NADH-free wells;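 active means diaphorase activity raised at least twofold by the compound at 20 µM; inactive means activation factor below 2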
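Material: Purified diaphorase enzyme from Clostridium kluyveri | Buffer or medium: 50 mM HEPES pH 7.4 with 4.542 mM MgCl2, 0.005% Tween 20 | Times: 16 min enzyme reaction, ambient temperature | Signal: Red resorufin fluorescence at 544/590 nm excitation/emission | Measure: Increased resorufin signal from activators or reducing compounds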
A number is an active result; . = inactive; / = not tested or not shown.

SMILES	FLuc stim CS	FLuc inh counter	PMI activator	PMI act hi M6P	Diaphorase inh	Diaph act CS
CSc1ccc(/C=C/C(=O)Nc2ccccc2)cc1	.	83	.	.	.	.
CCn1c(/C=C/c2ccccc2)nc2ccccc21	.	87.2	.	.	.	.
CCC1Cc2c(nc(N)c3c(N)nc(N4CCOCC4)c(C#N)c23)O1 (configuration not stated)	.	.	.	.	.	.
Cc1cc(C(=O)CSc2nncs2)c(C)n1-c1c(C)n(C)n(-c2ccccc2)c1=O	.	.	.	.	.	.
COc1ccc(NS(=O)(=O)c2cccc(NC(=O)c3ccc(S(=O)(=O)N4CCCCCC4)cc3)c2)cc1	.	.	.	.	.	.
COc1ccc(C(=O)NNc2ccccc2)cc1OC	.	.	.	2.2	.	.
CN(C)c1ncc(/C=C2/C(=O)NC(=S)N(C3CCCCC3)C2=O)cn1	.	.	.	2	.	.
Cc1ccn2c(C(=O)c3ccc(Cl)cc3)cnc2c1	.	52	.	.	.	.
CC(=O)c1ccc(Nc2ccc(-c3ccccc3F)nn2)cc1	.	58	.	.	.	.
O=C(c1ccco1)n1c(=S)nc2ccccn21	.	68	.	.	.	.
O=C(CSCSCC(=O)Nc1ccc2c(c1)OCO2)Nc1ccc2c(c1)OCO2	.	.	.	.	.	.
CCC(=O)Nc1cc2nn(-c3ccc(OC)cc3)nc2cc1C	.	69	.	.	.	.
CCN(CC)c1ccc(/C=C/c2nc3ccccc3s2)cc1	.	64.2	.	.	.	.
Cc1ccc(C(=O)O/N=C2\CCS(=O)(=O)c3sccc32)cc1	.	.	.	.	.	.
Cc1ccc(/C(N)=N/OC(=O)c2cccc(F)c2)cc1	.	61.0	.	.	.	.
NC(=O)C1CCN(C(=O)CN2CCCc3ccccc32)CC1	.	.	.	2	.	.
CCOC(=O)C(=NC(C)CC)NNc1ccc(Br)cc1 (configuration not stated)	.	.	.	2.7	.	.
Clc1ccc(Nc2ncnc3c2cnn3-c2ccccc2)cc1	.	.	.	.	.	.
Cc1cc(C(=O)COC(=O)c2ccc(O)cc2)c(C)n1CC1CCCO1 (configuration not stated)	.	52.6	.	.	.	.
O=C(NCCCO)c1ccc2nc(-c3ccco3)c(-c3ccco3)nc2c1	.	.	.	.	.	.
COc1ccc(C(=O)NNC(=O)Cc2ccc(-c3ccccc3)cc2)cc1OC	.	.	.	.	.	.
Oc1ccccc1-c1cc(-c2ccccc2)no1	.	50.8	.	.	.	.
COC(=O)[C@@]1(Cc2ccc(F)cc2)[C@H]2c3cc(C(=O)N4CCCC4)n(CCc4ccc(O)c(O)c4)c3C[C@H]2CN1C(=O)c1ccccc1	.	.	.	.	51.8	.
CSCCC(=O)Nc1nc(-c2ccccn2)cs1	.	.	.	2.2	.	.
O=C(O)c1ccc(-n2cc(-c3cc4ccccc4oc3=O)[nH]c2=S)cc1	.	.	.	2.4	.	.
SMILES	FLuc stim CS	FLuc inh counter	PMI activator	PMI act hi M6P	Diaphorase inh	Diaph act CS
O=C(NC1CC1)C1CCN(C2CCN(C(=O)c3ccc4cccc(F)c4n3)CC2)CC1	.	.	.	.	.	.
Cc1[nH]nc(SCC(=O)NC2CCCC2)c1[N+](=O)[O-]	.	.	.	.	.	.
O=C(Nc1ccc(F)cc1F)N1CCN(c2ncccn2)CC1	.	.	.	.	.	.
COc1ccccc1C(C)N(C)Cc1nc(COc2ccccc2)no1 (configuration not stated)	.	.	.	.	.	.
Cc1nnc(SCc2cc(=O)[nH]c(=S)[nH]2)s1	.	.	.	.	64	.
COc1cc(OC)c(-c2c3cc(O)c(=O)cc-3oc3cc(O)c(O)cc23)cc1OC	.	.	.	.	81	.
CCOC(=O)N1CCN(C(=O)CN(c2ccccc2)S(C)(=O)=O)CC1	.	.	.	.	.	.
C/C(=N\Nc1nc2ccccc2[nH]1)c1ccc2c(c1)OCCO2	.	78	.	.	.	.
Cc1ccccc1N/N=C/c1ccc(C#N)cc1	.	.	.	2.4	.	.
C=CCc1ccccc1OCCNCc1ccccc1	.	.	.	.	.	.
Cc1ccc(N/N=C(\Cc2nc3ccccc3[nH]2)c2ccccc2)cc1	.	.	.	2.2	.	.
CC1CN(C(=S)NC(=O)C2CCCCC2)CC(C)O1 (configuration not stated)	.	.	.	.	.	.
NC(=O)c1ccccc1NC(=O)/C=C/C(=O)O	.	.	.	.	.	.
COC(=O)c1ccc(NC(=O)c2ccccc2-c2ccccc2C(=O)O)cc1	.	.	.	.	.	.
Cc1cccc(-n2c(=S)[nH]c3sc4c(c3c2=O)CCc2ccccc2-4)c1	.	.	.	.	69.8	.
CN(C)CCN(Cc1cc2cc3c(cc2[nH]c1=O)OCCO3)C(=S)NCC1CCCO1 (configuration not stated)	.	.	.	.	50	.
COc1ccc(NC(=S)NNC(=O)Cn2nc([N+](=O)[O-])cc2C)cc1	.	.	.	.	.	.
CCCOc1ccc(-c2nnc(N)s2)cc1	.	60.2	.	.	.	.
Cc1cccc(OCC(=O)N/N=C/c2ccc(N(C)C)cc2)c1	.	.	.	.	55	.
Cc1cc(NC(=O)c2ccc(S(=O)(=O)N(C)C)cc2)no1	.	.	.	.	.	.
CC1CCN(CC(=O)Nc2ccc(N3CCCCCC3)cc2)CC1	.	.	.	.	.	.
COc1ccc(C(=O)NC(=O)NC2(C(Cl)(Cl)Cl)OCCO2)cc1	.	.	.	.	.	.
CCOc1ccc(N=C(NN)c2ccc3ccccc3n2)cc1	.	.	.	.	.	.
O=[N+]([O-])c1ccc(CSc2nc3ccccc3[nH]2)cc1	.	64.7	.	.	.	.
CCOc1ccc(OCCSc2nc3ccccc3[nH]2)cc1	.	.	.	.	.	.
COc1ccc(C(C(=O)NC(C)(C)C)N(C(=O)CNC(=O)c2cccs2)c2ccc(NC(C)=O)cc2)cc1OC (configuration not stated)	.	.	.	.	.	.
O=C(COC(=O)C(O)c1ccccc1)c1ccc2c(c1)OCCO2 (configuration not stated)	.	84	.	.	.	.
Cc1oc(=O)c(NC(=O)c2ccccc2)cc1C(N)=O	.	.	.	.	.	.
CN(C)CCCNS(=O)(=O)c1ccc(Cl)s1	.	.	.	.	.	.

Screening data deposited in PubChem by Sanford-Burnham Center for Chemical Genomics.
